Screening data deposited in PubChem by several laboratories.
NR2E3 ag-1: NR2E3 (human) agonism; Q9Y5X4; GST-NR2E3/biotin-RetCOR TR-FRET, 1536-well; inhibition of corepressor binding, % at 4.78 µM; 320,000 tested, 0.12% active; AID 2300;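 active = percent inhibition above the cutoff of mean plus 3 SD of all tested compounds, set per screening campaign, cut at about 20% in these data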;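 also: 0% = DMSO wells and 100% = biotin wells as full block of FRET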
Target sequence (Q9Y5X4 whole entry, looked up): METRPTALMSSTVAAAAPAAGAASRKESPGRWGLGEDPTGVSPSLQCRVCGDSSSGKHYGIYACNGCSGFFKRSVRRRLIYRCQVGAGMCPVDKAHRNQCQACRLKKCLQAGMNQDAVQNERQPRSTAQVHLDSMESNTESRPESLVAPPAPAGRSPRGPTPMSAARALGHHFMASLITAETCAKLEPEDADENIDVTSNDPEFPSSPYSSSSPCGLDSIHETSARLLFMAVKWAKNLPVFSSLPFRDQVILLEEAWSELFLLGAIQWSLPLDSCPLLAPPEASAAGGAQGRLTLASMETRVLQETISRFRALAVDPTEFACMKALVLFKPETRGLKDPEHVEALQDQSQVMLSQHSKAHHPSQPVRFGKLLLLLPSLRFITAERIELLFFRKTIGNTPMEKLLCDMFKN
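Test system – NR2E3–RetCOR corepressor complex · Quantity – NR2E3 fusion 1.35 nM · Buffer or medium – Tris pH 7.5 · Incubation – Compound–protein incubation for 5 h at 4 °C · Technique – TR-FRET, Eu(K)-anti-GST donor, streptavidin-D2 acceptor, ex 340, em 617/671 nm · Evaluation – percent inhibition of 671/617 nm emission ratio versus biotin and DMSO controls · Plate – 1536-well format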
Rev-erbA mod: Rev-erb alpha (human) modulation; P20393; Rev-erbα–FITC-DNA binding, fluorescence polarization, 90 min; activity, % at 10 µM; 370,000 tested, 0.79% active; AID 1259318;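 active = activity above about 14%, limit read from the data; passing the limit was not always enough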;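 also: 0% = DMSO wells with 35 nM protein and 100% = DMSO wells with 750 nM protein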
NR2E3 ag-2: agonists of human NR2E3 nuclear receptor; Q9Y5X4; CHO-S Gal4-NCOR/VP16-NR2E3 two-hybrid, luciferase; inhibition of corepressor binding, % at 3.98 µM; 360,000 tested, 0.35% active; AID 602229;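 active = inhibition above the mean of all tested compounds plus 3 SD, cut at about 70% in these data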;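 also: 0% = DMSO with NR2E3 transfected cells and 100% = cells lacking NR2E3 construct; higher means lower luciferase signal from less NR2E3 corepressor binding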
rCAG binder: binds r(CAG) RNA repeats; inhibition, % at 3 µM; r(CAG) RNA repeat, TO-PRO-1 dye displacement fluorescence; 370,000 tested, 1.3% active; AID 651821;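 active = inhibition above the plate cutoff, the mean of all test compounds on that plate plus 3 SD, cut at about 35% in these data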;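 also: 0% = DMSO alone and 100% = 100 µM mitoxantrone as full dye displacement; higher means more dye released from RNA so lower well fluorescence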
PG9 Ab binder: PG9 antibody binding by small molecule. TR-FRET gp120-PG9 antibody binding. inhibition, % at 6.7 µM. AID 624416. 360,000 tested, 0.43% active; in the data active = inhibition above about 8.5%
Rev-erbA confirm: confirmation of modulators of human Rev-erb alpha DNA binding; shares compounds with Rev-erbA mod; Rev-erb alpha FITC-DNA binding, fluorescence polarization, 90 min; activation, % at 25 µM; 3,000 tested, 61% active; AID 1259319;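 active = activation at or above a set limit, or at least 3 SD above the negative control mean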;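 also: 0% = 35 nM protein with DMSO and 100% = 750 nM protein high control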
RORg counter: RORgamma DNA-binding activity, dose-response counter-screen | shares compounds with Rev-erbA mod | purified RORgamma protein-FITC-DNA binding, fluorescence polarization | IC50, µM | 910 tested, 8% active;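 active = Compounds whose fitted half-maximal concentration for disrupting protein-DNA binding is below 10 micromolar; the record names Rev-erb in its text, so the target is in doubt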
Numbers without * were called inactive; i = inactive; . = not tested or not shown. Only some compounds are listed: those with a hit (about 2.6% of all), similar ones and a draw of the others.

SMILES | NR2E3 ag-1 | Rev-erbA mod | NR2E3 ag-2 | rCAG binder | PG9 Ab binder | Rev-erbA confirm | others
O=C(Nc1ccnc(-c2cccnc2)n1)c1ccc(Cl)cc1 | -32.6 | 45.1* | -13.8 | 0.2 | -1.0 | 41.0* | RORg counter=>40
CCOc1ccc(CCNc2nc3ccccc3n3c(C)nnc23)cc1OCC | -1.0 | 0.4 | -17.7 | -1.3 | -1.8 | .
CCOc1ccc(CCNC(=O)COC(=O)c2ccc(S(C)(=O)=O)cc2)cc1OCC | 1.9 | 17.2* | 11.7 | -2.4 | -2.1 | 2.9
CCCOc1cc(N(CC)CC)ccc1/C=C(/C#N)c1nc2ccc(C)cc2[nH]1 | -6.1 | 31.8* | -16.4 | -20.2 | -0.7 | 40.8*
NC(=O)COC(=O)c1ccc(Cl)c(S(=O)(=O)N(Cc2ccccc2)c2ccc(Cl)cc2)c1 | 3.0 | 1.0 | -2.7 | 5.0 | -1.0 | .
O=C(O)Cn1cc(/C=C2\SC(=O)N(c3ccccc3)C2=O)c2ccccc21 | 0.1 | -2.0 | -26.4 | 5.0 | -0.2 | .
O=C(CCS(=O)(=O)c1ccccc1)Nc1ccccc1-c1nc2ccccc2s1 | 3.3 | 44.2* | -23.8 | 5.3 | -1.1 | 40.1* | RORg counter=2.09*
CCN(CC)c1ccc(NC(=O)c2ccc3c(c2)OCO3)cc1 | -6.4 | 15.7* | -131.3 | -1.6 | -11.1 | 1.4
COc1cc2cc(CN(C(=O)NC3CCCCC3)C3CCCC3)c(=O)[nH]c2cc1OC | 0.1 | 0.2 | 1.4 | -0.8 | 1.6 | .
COC(=O)[C@]12C[C@H](CC(=O)N3CCCCC3)C(=O)N(Cc3ccc4c(c3)OCO4)C1=C[C@H](COCc1ccccc1)O[C@@H]2C | . | -1.4 | . | 2.5 | -0.4 | .
CSc1ccc(CCNC(=O)c2cc(-c3ccccc3)c(N3CCOCC3)s2)cc1 | 3.9 | 67.2* | -1.0 | 6.7 | 1.6 | 51.3* | RORg counter=i
Cc1occc1C(=O)N/N=C/c1c(O)ccc2ccccc12 | 3.2 | 24.6* | -99.1 | 13.1 | 0.6 | 25.5*
Cc1ccc2nc(-c3ccc(NC(=O)CSc4nnc(Cc5cccs5)n4C)cc3)sc2c1 | . | 43.4* | . | 8.7 | . | 24.8*
CC(C)CCN1C(=O)c2cccc3c(N)ccc(c23)C1=O | 0.6 | 139.1* | -94.2 | -451.8 | 0.6 | 132.3* | RORg counter=i
N#Cc1ccc(C#Cc2ccc3oc4ccccc4c(=O)c3c2)cc1 | . | 16.0* | -4.8 | 6.1 | -1.0 | 16.6
O=C(CNCc1ccccc1[N+](=O)[O-])N1CCC2(CC1)OCCO2 | . | 1.1 | . | 6.2 | . | .
COC(=O)[C@]12C[C@H](CC(=O)NCC34CC5CC(CC(C5)C3)C4)C(=O)N(Cc3ccccc3)C1=C[C@H](C(C)C)O[C@@H]2C1CC1 | . | -2.5 | . | 6.2 | 0.7 | .
N#Cc1ccc(Oc2ccc(-c3nc4ccccc4nc3-c3ccccc3)cc2)cc1C#N | 6.4 | 23.3* | -12.6 | 3.1 | 2.1 | 37.7* | RORg counter=>40
c1ccc(Nc2nc(-c3ccncc3)nc3ccccc23)cc1 | 2.3 | 30.1* | 0.0 | -0.7 | -1.2 | 22.8*
COc1ccc(NC(=O)C2CCCN(S(=O)(=O)c3ccc4[nH]c(=O)ccc4c3)C2)cc1OC (stereo not given) | 0.2 | 22.9* | 12.9 | 1.6 | 6.5 | -0.3
COc1ccc(C#Cc2ccc(C3=CC(=O)CC(C)(C)C3=O)cc2)cc1 | . | 153.0* | -84.1 | 5.4 | 4.5 | 50.8* | RORg counter=>40
CN1C2CCC1CC(NC(=O)c1cc(S(=O)(=O)N(C)C)c(Cl)cc1Cl)C2 (stereo not given) | 2.2 | 2.7 | -3.1 | 2.2 | 1.1 | .
COc1ccc(OCC(=O)Nc2cccc(-c3nc4ccccc4o3)c2)cc1 | -0.6 | 26.4* | -127.6 | 4.0 | 5.7 | 15.8
CCOC(=O)c1c(-c2ccccc2)csc1NC(=O)c1cc(S(=O)(=O)N2CCOCC2)ccc1C | -1.4 | 33.6* | -6.5 | 10.0 | -0.5 | 49.4* | RORg counter=>40
CO[C@H]1/C=C/O[C@@]2(C)Oc3c(C)c(O)c4c(O)c(c(C=NN5CCN(C)CC5)c(O)c4c3C2=O)NC(=O)/C(C)=C\C=C\C(C)[C@H](O)[C@@H](C)[C@@H](O)[C@@H](C)[C@@H](OC(C)=O)[C@@H]1C (stereo not given in full) | . | -2.4 | . | . | . | .
SMILES | NR2E3 ag-1 | Rev-erbA mod | NR2E3 ag-2 | rCAG binder | PG9 Ab binder | Rev-erbA confirm | others
CSc1cc(CS(=O)(=O)c2ccccc2)nc(-c2ccccc2)n1 | 0.0 | 20.2* | 7.0 | -2.1 | -0.9 | 28.0*
CCCCN(CCCC)CCCNC(=O)Cn1cc(C)c(=O)[nH]c1=O | . | -2.5 | . | -2.0 | -1.4 | .
CN1C(=O)CSC1=NCC12CC3CC(CC(C3)C1)C2 | 0.9 | 23.9* | 1.2 | -3.9 | -0.6 | 32.0* | RORg counter=>40
O=C(Nc1cccc(C(F)(F)F)c1)c1cc2c(=O)c3ccccc3oc2nc1C(F)(F)F | 2.9 | 25.2* | -30.7 | 5.0 | 0.4 | 19.3*
COc1ccc(CN(C)C(=O)C(CCSC)NS(=O)(=O)c2ccc3c(c2)OCCO3)c(OC)c1OC (stereo not given) | . | 9.2 | -9.7 | -0.7 | 0.8 | .
CC1(C(=O)Nc2ccc3c(c2)OCO3)CCN1C(=O)CCC1CCCC1 (stereo not given) | . | -3.9 | -0.8 | 0.6 | -1.4 | .
COc1ccccc1S(=O)(=O)N(C)C[C@@H]1Oc2ncc(-c3ccc(C)cc3)cc2C(=O)N([C@H](C)CO)C[C@@H]1C | . | -7.4 | 16.5 | 3.2 | 1.9 | .
COc1ccc(CN2C(=O)CN(S(C)(=O)=O)CC2(C)C(=O)Nc2ccc3c(c2)OCCO3)cc1OC (stereo not given) | . | 4.8 | . | 5.0 | -0.3 | .
COc1ccc2c(c1)[C@@]1(OCCC=C[C@H]1C)C(=O)N2C/C=C(\C)CCC=C(C)C | . | -0.5 | . | -1.0 | -0.8 | .
CSc1cc(-c2ccc(Cl)cc2)[nH]c(=O)c1C#N | 1.6 | 81.9* | -4.8 | -0.1 | 2.1 | 11.9
CCCCCCn1cc(CN2CC(N(C)CC)CS2(=O)=O)nn1 (stereo not given) | . | 0.2 | 2.7 | -0.2 | -0.3 | .
Clc1ccccc1-c1ccc2ncnc(NCc3ccc4c(c3)OCO4)c2c1 | 1.8 | -0.3 | 6.2 | 7.5 | -2.1 | .
CCN=C1NC(c2cccc(F)c2)C(C(=O)OC)=C(C)N1Cc1ccccc1C(F)(F)F (stereo not given) | . | 1.8 | . | 2.1 | 1.3 | .
CC1CCCC/C1=N\NC(=S)Nc1ccccc1 (stereo not given) | -4.3 | -0.6 | -78.1 | -2.0 | -2.1 | .
O=C(NCC(c1ccccc1)c1ccccc1)[C@H](Cc1ccccc1)NC1(C(=O)NC2CCCCC2)CCC1 | . | 0.1 | . | . | . | .
NC(=O)C1C2CCC(C2)C1C(N)=O (stereo not given) | . | 0.3 | 11.6 | 0.2 | -1.3 | .
COc1ccccc1NC(=O)COC(=O)c1c(NC(C)=O)sc(C)c1C | . | 18.6* | -41.4 | 3.1 | -1.6 | 6.1
O=C(COc1ccc2ccccc2c1Br)NC(=S)Nc1cccc(CO)c1 | 5.9 | 24.4* | -9.5 | 9.5 | -1.5 | 21.0*
CC1CCN(C(=O)c2ccc(N3C(=O)C4CCC(C)CC4C3=O)cc2)CC1 (stereo not given) | -0.5 | 2.6 | -15.4 | -12.6 | 1.1 | .
O=C(Oc1c(-c2ccccc2)oc2ccccc2c1=O)c1ccccc1 | 3.5 | -3.1 | -1.5 | 2.7 | -0.9 | .
CC(=O)Nc1sc(C)c(C)c1C(=O)OCC(=O)N(Cc1ccccc1)C(C)C | 2.3 | 41.9* | 10.9 | 0.4 | -2.1 | 31.7* | RORg counter=>40
